Most compounds without a hit are left out; they make up all but 1.6% or so of the library.
ATG4B inhibitor = inhibitors of human ATG4B cysteine protease; Q9Y4P1; ATG4B cleavage of LC3-PLA2, NBD-HPC fluorescence, 1 h; inhibition, % at 8.33 µM; hit rate 0.51% among 340,000; AID 504462; in the data active = inhibition above about 40%
PKA-R2B act = activates the human PKA-R2B holoenzyme complex | PKA-R2B holoenzyme dissociation, Cy5-IP20 fluorescence polarization; R2B truncated from residue 108, S112A mutant; 0% DMSO only, 100% 113 µM cGMP | activation, % at 11.4 µM | hit rate 0.079% among 340,000;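 active = activation above a cutoff set at the mean over all compounds plus 3 SD, cut at about 18% in these data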;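 note: higher means more holoenzyme dissociation and a rise in polarization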
HKDC1 inhibitor = HKDC1 (human) hexokinase inhibition | Q2TB90 | recombinant HKDC1, G6PDH/diaphorase resazurin coupled fluorescence | inhibition, % at 20 µM | hit rate 0.16% among 340,000 | AID 493160;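 active = inhibition above about 35% when tested at 20 µM, limit read from the data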
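Test system: recombinant HKDC1 (HK5) hexokinase enzyme, produced in-house / Doses: 20 µM test compound, 1% DMSO / Timing: 90 min, room temperature / Detection: G6PDH/diaphorase-coupled fluorescence, 1 mM NADP, 100 µM resazurin, 525/613 nm / Control set: DMSO wells with and without enzyme mix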
PKA-R1A act = activators of PKA-R1A complex | activation, % at 11.4 µM | PKA-R1A dissociation, Cy5-IP20 fluorescence polarization; scaled: DMSO 0%, 113 µM cGMP 100% | P00514+P68181 | hit rate 0.083% among 340,000;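 active = percent activation above the mean of all tested compounds plus 3 SD, cut at about 19% in these data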;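 note: higher means more PKAc released from R1A so a rise in polarization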
T cell modulator = modulates CD8 T cell binding to vesicles. 2C CD8+ T cell-vesicle binding, flow cytometry; stronger effect = lower value. response (vesicle binding), % at 7 µM. hit rate 0.068% among 330,000;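 active = response, share of CD8 T cells binding vesicles, and their 90th percentile fluorescence all below set limits, cut at about 80% in these data, passing the limit was not always enough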;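 note: values below 100% mean blocked vesicle binding to the CD8+ T cells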
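Also added: QL9-peptide-loaded Drosophila micro-vesicles bearing Ld, ICAM-1 and B7-1; Test system: purified 2C TCR transgenic mouse naive CD8+ T cells; Measured by: cytometric PE anti-B7-1 and Alexa647 anti-CD8 signals after 1% paraformaldehyde fixation; Timing: binding step 1.5 h, 37 °C, antibody labelling 20 min, ice.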
PfG6PD inh = PfG6PD (Plasmodium falciparum) enzyme inhibition; hit rate 0.78% among 350,000; PfGluPho enzyme, NADPH resazurin-diaphorase fluorescence; inhibition, % at 20 µM;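 active = inhibition reaching at least a set limit at 20 µM in the primary screen, cut at about 59% in these data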
R2B FP artifact = FP assay interference, PKA-R2B counter-screen | shares compounds with PKA-R2B act | FP artifact counterscreen, fluorescence polarization | activation, % at 11.4 µM | hit rate 6% among 270 | AID 504796; in the data active = activation above about 20%;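 note: Cy5 labelled IP20 peptide probe with compound but no PKA protein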
PKA-R2B confirm = confirmation of human PKA-R2B complex activators; shares compounds with PKA-R2B act; fluorescence polarization, activation; activation, % at 11.4 µM; hit rate 9% among 270; AID 504797; in the data active = activation above about 19%
R1A FP artifact = fluorescence polarization artifact in PKA-R1A activator counter-screen; hit rate 7% among 280; activation, % at 11.4 µM; Cy5-IP20 peptide alone, fluorescence polarization artifact counterscreen; shares compounds with PKA-R1A act;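 active = mean activation over triplicate runs exceeds the adjusted cutoff derived for the parent primary screen, cut at about 19% in these data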;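 note: no PKA protein present so any polarization rise reflects compound interference; higher means stronger polarization artifact and likely false positive in parent screen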
PKA-R1A confirm = confirmation of PKA-R1A complex activators | activation, % at 11.4 µM | hit rate 9% among 280 | shares compounds with PKA-R1A act | Cy5-IP20 fluorescence polarization, PKA-R1A holoenzyme dissociation;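 active = mean activation over replicate wells exceeds the adjusted hit threshold taken from the earlier primary screen, cut at about 20% in these data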
Target sequence (P00514 whole entry, looked up): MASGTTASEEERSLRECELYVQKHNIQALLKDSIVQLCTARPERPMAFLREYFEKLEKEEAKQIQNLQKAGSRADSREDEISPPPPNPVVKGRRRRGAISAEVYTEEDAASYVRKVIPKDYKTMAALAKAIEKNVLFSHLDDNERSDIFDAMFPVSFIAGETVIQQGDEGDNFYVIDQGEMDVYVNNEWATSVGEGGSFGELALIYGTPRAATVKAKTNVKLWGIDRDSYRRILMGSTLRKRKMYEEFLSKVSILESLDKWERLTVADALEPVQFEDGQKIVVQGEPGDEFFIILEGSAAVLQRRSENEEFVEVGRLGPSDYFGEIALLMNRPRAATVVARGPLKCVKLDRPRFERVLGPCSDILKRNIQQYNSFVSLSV
Hits are given with their value; 0 = inactive; - = no result shown.

SMILES	ATG4B inhibitor	PKA-R2B act	HKDC1 inhibitor	PKA-R1A act	T cell modulator	PfG6PD inh	R2B FP artifact	PKA-R2B confirm	R1A FP artifact	PKA-R1A confirm
Cc1cc(C)c(C)c(S(=O)(=O)N2CCC(C(=O)NNC(=O)c3ccccc3O)CC2)c1C	0	46	0	47	0	0	53	44	53	45
CCOP1(=O)OCC2OC(n3cnc4c(N)ncnc43)C(O)C2O1 (stereo not drawn)	0	91	0	102	0	0	0	65	0	76
C=CCn1c(SCc2nc3ccccc3c(=O)[nH]2)nc2ccccc2c1=O	0	0	0	0	0	0	-	-	-	-
CCOC(=O)N1CCN(C(=O)Cn2nc(C)n3nc(-c4ccccc4)cc3c2=O)CC1	0	0	0	0	0	0	-	-	-	-
Cc1cc2ccccn2c1C(=O)c1ccc(Cl)c([N+](=O)[O-])c1	0	0	0	20	0	0	-	-	0	0
Cn1c(N)c(-c2ccccc2)c2ccc([N+](=O)[O-])cc2c1=O	0	0	0	0	0	0	-	-	-	-
CCN(CC)c1ccc(C(=C2C=CC(=[N+](CC)CC)C=C2)c2ccc(S(=O)(=O)O)cc2S(=O)(=O)[O-])cc1	0	39	0	34	-	0	49	48	49	52
CCC(Cc1ccccc1)NC(=O)CCNS(=O)(=O)c1cc(Br)cnc1N (stereo not drawn)	0	0	0	0	0	0	-	-	-	-
O=C(NCCCc1ccccc1)c1cc(COc2ccc(F)cc2Cl)on1	0	0	0	0	0	0	-	-	-	-
CCOc1ccccc1CN1CCNC(=O)C1CC(=O)NC1CCCCCCC1 (stereo not drawn)	0	0	0	0	0	0	-	-	-	-
COc1ccc(-c2csc(NC(=O)c3ccccc3Br)c2C(=O)O)cc1	0	0	0	0	0	0	-	-	-	-
CC(=O)NCC(=O)OC(C)C(=O)Nc1ccc(C(C)=O)cc1 (stereo not drawn)	0	19	0	0	0	0	0	0	-	-
Cc1cc(=O)n2[nH]c(NCc3c(F)cccc3Cl)nc2n1	0	72	0	60	0	0	103	93	103	100
CC(=O)Nc1cccc(NC(=O)c2csc(C)c2)c1	0	0	0	0	0	0	-	-	-	-
CCCCCN1CC(=O)N2Cc3[nH]c4ccccc4c3C[C@H]2C1=O	0	0	0	0	0	0	-	-	-	-
COc1ccc(CC(=O)OCC(=O)NC2CCCCC2)cc1OC	0	18	0	0	0	0	0	0	-	-
COC(=O)CN1C(=S)N(C)C(=O)C1CC(=O)Nc1ccccc1 (stereo not drawn)	0	21	0	0	0	0	0	0	-	-
COc1ccc2[nH]c(=O)c(CN(C(=O)c3ccccn3)c3ccccc3)cc2c1	0	0	0	20	0	0	-	-	0	0
COc1ccc(CC(=O)Nc2cccc(S(=O)(=O)N3CCCCCC3)c2)cc1OC	0	0	0	0	0	0	-	-	-	-
O=S(=O)(NNc1ncc(C(F)(F)F)cc1Cl)c1ccccc1	0	0	0	0	0	0	-	-	-	-
Nc1ncnc2c1nc(Br)n2[C@@H]1O[C@@H]2COP(=O)(O)O[C@H]2[C@H]1O	0	107	0	117	0	0	0	98	0	106
COc1ccc(S(=O)(=O)N2CCCCCC2)cc1C(=O)Nc1ccc(C(=O)N(C)C)cc1	0	0	0	0	-	0	-	-	-	-
Cc1ccc2c(c1)sc(-c1ccc(N(C)C)cc1)[n+]2C	0	0	0	0	0	0	-	-	-	-
CCC(CO)n1cnnc1-c1ccncc1 (stereo not drawn)	0	0	0	20	0	0	-	-	0	0
COCCn1c(N)c(N(Cc2ccccc2)C(=O)COc2ccccc2F)c(=O)[nH]c1=O	0	0	0	0	0	0	-	-	-	-
SMILES	ATG4B inhibitor	PKA-R2B act	HKDC1 inhibitor	PKA-R1A act	T cell modulator	PfG6PD inh	R2B FP artifact	PKA-R2B confirm	R1A FP artifact	PKA-R1A confirm
Cc1ccccc1NS(=O)(=O)c1cc(C(=O)N2CCCC2)ccc1Cl	0	0	0	0	0	0	-	-	-	-
COc1ccccc1-n1c(SCC(=O)Nc2cc(C)on2)nc2c([nH]c3ccccc32)c1=O	0	0	0	0	0	0	-	-	-	-
O=C1/C(=C/c2cccc([N+](=O)[O-])c2)CCc2ccccc21	0	0	0	0	0	0	-	-	-	-
CCC(NC(=O)OCc1ccccc1)C(=O)Oc1ccc2ccc(=O)oc2c1 (stereo not drawn)	0	19	0	0	0	0	0	0	-	-
Cc1oc2ccc(OCc3c(F)cccc3Cl)cc2c1C(=O)O	0	27	0	51	0	0	45	52	45	51
Nc1nc2c(nc(Br)n2[C@@H]2O[C@@H]3COP(=O)(O)O[C@H]3[C@H]2O)c(=O)[nH]1	0	77	0	53	0	0	0	78	0	50
CC(/C=C1\SC(=S)N(C(C(=O)O)C(C)C)C1=O)=C\c1ccccc1 (stereo not drawn)	0	0	0	0	0	0	-	-	-	-
CCCC1=C(C(=O)OCC)C(c2sccc2C)n2ncnc2N1 (stereo not drawn)	0	0	0	19	0	0	-	-	0	0
Brc1ccc(/C=N/Nc2ncnc3c2cnn3Cc2ccccc2)cc1	0	22	0	0	0	0	0	0	-	-
CN(C)CCCCOc1cccc(Br)c1	0	0	0	23	0	0	-	-	0	0
O=C(CCNC(=O)c1ccc(Cl)cc1)NCC(c1ccco1)N1CCCC1 (stereo not drawn)	0	0	0	0	-	0	-	-	-	-
CC1=C/C(=C(/c2cc(C)c(O)c(Br)c2)c2ccccc2S(=O)(=O)O)C=C(Br)C1=O	0	28	0	35	0	0	51	46	51	49
O=C1N(C2CCCC2)C[C@@H]2C[C@@H](c3cccn3-c3ccccn3)N3CCC[C@@]123	0	0	0	20	0	0	-	-	0	0
CN(C)c1ccc(C(=O)OCC(=O)Nc2ccc(S(N)(=O)=O)cc2)cc1	0	48	0	46	0	0	58	59	58	63
Cc1c(C(=O)Nc2ccc(Oc3ccccc3)cc2)sc2nc3n(c(=O)c12)CCC3	0	0	0	21	0	0	-	-	0	0
CCc1c(Cl)nc(N)nc1Nc1ccccc1Cl	0	0	0	0	-	0	-	-	-	-
